NPY Y2 blocker: NPY-Y2 receptor antagonists, primary screen, cell-based; Neuropeptide Y receptor type 2 (Homo sapiens), P49146; NPY-Y2 expressing cells, antagonist mode; inhibition, % at 2.7 µM; 140,000 compounds, 0.99% hits; in the data active means inhibition above about 17%;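 further: 0% = vehicle with agonist challenge and 100% = reference antagonist with challenge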
Target sequence (P49146 whole entry, looked up): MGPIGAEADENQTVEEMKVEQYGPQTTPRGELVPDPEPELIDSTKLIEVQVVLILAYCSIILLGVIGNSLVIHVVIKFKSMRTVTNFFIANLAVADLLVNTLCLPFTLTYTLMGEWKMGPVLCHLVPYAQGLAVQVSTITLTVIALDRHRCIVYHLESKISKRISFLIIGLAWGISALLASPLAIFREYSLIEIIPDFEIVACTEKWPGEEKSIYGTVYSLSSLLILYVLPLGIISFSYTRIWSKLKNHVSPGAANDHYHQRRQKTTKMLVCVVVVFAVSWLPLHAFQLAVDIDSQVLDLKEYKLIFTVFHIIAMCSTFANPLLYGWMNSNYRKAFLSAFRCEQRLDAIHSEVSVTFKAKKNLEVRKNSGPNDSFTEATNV
RAM network inh: inhibitors of the yeast RAM network, primary screen, dse1pr::URA3 reporter, 5-FOA selection. 190,000 compounds, 1.8% hits. S. cerevisiae dse1pr::URA3 reporter, 5-FOA growth OD615, 2 d; analog-sensitive cbk1-as2 kinase mutant strain. inhibition, % at 50 µM;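 active means inhibition above a set limit, 3 SD over mean compound inhibition, cut at about 8.4% in these data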;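 further: 0% = DMSO-only wells with no growth and 100% = 10 µM 1-NA-PP1 full growth; inhibition rescues growth on 5-FOA so higher OD means more RAM inhibition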
NPY-Y2 PAM-ag: NPY-Y2 potentiators or agonists, primary screen, cell-based; AID 1359, 2008; cells expressing NPY-Y2, potentiator/agonist read-out; 220,000 compounds, 0.45% hits; activation, % at 3.6 µM; Neuropeptide Y receptor type 2 (Homo sapiens), P49146; in the data active means activation above about 27%;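 further: cells stimulated with NPY near EC25 plus isoproterenol at EC100; 0% = vehicle plus submaximal agonist and 100% = vehicle plus saturating agonist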
WT yeast gro inh: growth inhibition of WT strain, primary screen, mitochondrial fusion inhibitor project, WT and mutant strains, chemical genetic | mitochondrial fusion phenotypic screen | 190,000 compounds, 2.1% hits | inhibition, % at 10 µM; in the data active means inhibition above about 58%; tested in S. cerevisiae
NPY-Y1 antag: NPY-Y1 receptor antagonists, primary screen, cell-based; 200,000 compounds, 1% hits; inhibition, % at 3.6 µM; Neuropeptide Y receptor type 1 (Homo sapiens), P25929; AID 1040, 2008; HEK293-CNG Y1 cells, membrane potential fluorescence; NPY at EC95, then isoproterenol;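 active means inhibition above the campaign mean inhibition of all tested compounds plus 3 SD, cut at about 20% in these data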;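 further: 0% = DMSO wells given NPY plus isoproterenol and 100% = isoproterenol alone without NPY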
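Test system: HEK293 cells co-expressing NPY Y1 receptor and cyclic-nucleotide gated channel; Also added: NPY (25 nM), isoproterenol (1 µM), Ro 20-1724 (25 µM); Compound dosing: one concentration, 3.6 µM, in 0.4% DMSO; Timing: dye 3 h, compound 60 min room temperature, stimulation 45 min; Technique: Membrane-potential fluorescent dye readout.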
NPY-Y1 PAM-ag: NPY-Y1 receptor potentiators or agonists, primary screen, cell-based; AID 1304, 2008; activation, % at 3.6 µM; NPY-Y1 expressing cells, potentiator/agonist activation; 220,000 compounds, 0.37% hits; in the data active means activation above about 33%, passing the limit was not always enough;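 further: cells stimulated with NPY at EC10 then isoproterenol at EC100; 0% = low agonist plus stimulus and 100% = saturating agonist plus stimulus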
RAM 5-FOA: 5-FOA growth of efflux-deficient control yeast, dose response, counter-screen for RAM network inhibitor project, S. cerevisiae, OD615; shares compounds with RAM network inh; S. cerevisiae efflux-deficient reporter strain, 5-FOA growth OD615, 2 days; max inhibition, %; 1,200 tested, under 10 active; AID 1305, 2008; call rule not given here;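 further: plate controls were vehicle for no effect and reference inhibitor for full effect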
* marks the source's active call; other numbers are inactive results; nt = not tested or not shown. Shown are actives, neighbours in structure and some others; about 4.9% of the full set was active somewhere.

SMILES | NPY Y2 blocker | RAM network inh | NPY-Y2 PAM-ag | WT yeast gro inh | NPY-Y1 antag | NPY-Y1 PAM-ag | RAM 5-FOA
COc1ccc(-n2nc(C)cc2Nc2ccccc2C(=O)O)cc1 | nt | nt | -7 | nt | nt | 5 | nt
Cc1ccc(C(C)C)c(OCC(=O)OCc2c(C)noc2C)c1 | 1 | 23* | 1 | 10 | 4 | -12 | 1
Fc1cccc(-c2cc3nc(-c4ccccc4)cc(N4CCC5(CC4)OCCO5)n3n2)c1 | 0 | 5 | -6 | 49 | 7 | -24 | nt
CCCN1C(=O)NC2(O)C(=O)c3ccccc3C12O (configuration not stated) | -3 | 1 | 11 | 18 | 6 | -11 | nt
CCOC(=O)c1c(CC(C)C)csc1/N=C/C1C(=O)CCCC1=O | nt | 1 | 13 | -1 | 2 | -4 | nt
O=C(/C=C/c1ccc2c(c1)OCO2)NCCSCc1c(Cl)cccc1Cl | 16 | 15* | -7 | 16 | 10 | -16 | 2
CC(C)CCOCC1CC2(CC(C)(c3csc(N)n3)OC2=O)C(=O)O1 (configuration not stated) | 6 | 0 | -8 | -2 | 3 | 16 | nt
CCN(Cc1ccccc1)c1ccc(/C=N/NS(=O)(=O)c2cccc([N+](=O)[O-])c2)cc1 | 3 | 14* | -13 | 11 | -5 | -5 | 3
CCOc1ccc2nc(NC(=O)CS(=O)(=O)c3ccccc3)sc2c1 | 1 | 7 | -23 | 3 | 0 | -24 | nt
COc1ccccc1/C=C(/C(=O)OCC(=O)Nc1ccccc1C(C)C)c1ccccc1 | 10 | 12* | -6 | 33 | 3 | 2 | 3
Cc1ccc(-c2noc(CSc3nnc(CCc4ccccc4)n3-c3ccccc3)n2)cc1 | 15 | 14* | -15 | 50 | 10 | -38 | 2
O=C(NCc1ccccc1)c1cccc(COc2ccc3c(c2)CCC3)c1 | 6 | 12* | -17 | 25 | 3 | -26 | 7
O=C(CC1SC(=Nc2ccc(OC(F)F)cc2)N(CCC2=CCCCC2)C1=O)Nc1ccccc1F (configuration not stated) | 0 | 11* | -14 | 15 | 1 | 0 | 2
COc1ccc(-c2ccc(-c3noc(-c4ccccc4)n3)c(OC)n2)cc1 | 10 | 13* | -10 | 4 | 11 | -13 | 5
O=C(/C=C/c1cccc([N+](=O)[O-])c1)NCCSCc1cccc(Cl)c1 | 9 | 12* | -18 | 39 | 4 | -11 | 2
Cc1ccc(/C=C/C(=O)Nc2ccc(Oc3ccccc3)cc2)o1 | 4 | 13* | -4 | 47 | -3 | 7 | 4
CC1N(C)c2cc(NC(=O)c3ccco3)ccc2C1(C)C (configuration not stated) | 13 | 0 | -15 | 68 | 8 | -26 | nt
COc1ccc(Sc2nc(-c3ccccn3)ncc2OC)cc1 | nt | -1 | -30 | 63 | 5 | -28 | nt
Cc1ccc(-c2nc3cccnc3s2)cc1NS(=O)(=O)c1ccc2c(c1)OCCO2 | 4 | 13* | -15 | 49 | 3 | 7 | 2
NC(=O)N/N=C/c1cccc(OCc2ccc(F)cc2)c1 | nt | 2 | 9 | -2 | 0 | 3 | nt
CCN(CC(O)CON=C1c2ccccc2-c2ccccc21)S(=O)(=O)c1ccc(Cl)cc1 (configuration not stated) | 4 | 20* | -3 | 7 | 9 | 0 | 4
COC(=O)c1ccc(NC(=O)CSc2n[nH]c(-c3ccncc3)n2)cc1 | -2 | 1 | 18 | -3 | 0 | 0 | nt
COCCn1c(=NC(=O)c2sc3ccccc3c2Cl)sc2cc(S(N)(=O)=O)ccc21 | 5 | 16* | 4 | 5 | 9 | -8 | 2
COc1ccc(NC2=C(Cl)C(=O)N(CCc3ccccc3)C2=O)c(OC)c1 | 8 | 16* | -10 | 15 | 10 | -24 | 6
CCCCNC(=O)Nc1ccccc1C(=O)Nc1ccc(OC)cc1 | 1 | 0 | 10 | -8 | 0 | 7 | nt
SMILES | NPY Y2 blocker | RAM network inh | NPY-Y2 PAM-ag | WT yeast gro inh | NPY-Y1 antag | NPY-Y1 PAM-ag | RAM 5-FOA
COC(=O)c1ccc(Cl)cc1NC(=O)/C=C/c1ccc(C)o1 | 5 | 13* | -8 | -11 | -2 | 2 | 4
CCOC(=O)c1c(C)oc2ccc(OCC(=O)C(C)(C)C)cc12 | 4 | 2 | -19 | 31 | 10 | -64 | nt
COc1ccc(CCNC(=O)Cc2ccc([N+](=O)[O-])cc2)cc1OC | nt | nt | -13 | nt | nt | -13 | nt
O=S(=O)(Nc1ccccc1N1CCCCC1)c1ccc(F)cc1F | nt | 2 | 5 | 9 | 5 | -7 | nt
O=C(NC1=NCCS1)c1cc(-c2ccc(F)cc2)nc2ccccc12 | -4 | -1 | 12 | 74 | -3 | 16 | nt
O=C(NCc1ccc(F)cc1)c1ccc(S(=O)(=O)Nc2cccc(C(F)(F)F)c2)cc1 | -1 | 13* | 37* | 5 | -10 | 48* | 2
O=C(N/N=C/c1ccco1)C1CC1c1ccccc1 (configuration not stated) | 5 | 1 | 6 | 6 | 10 | -19 | nt
Cc1ccc(/C=C2/Sc3ccccc3N(CC(=O)NCCCOC(C)C)C2=O)cc1 | 5 | 13* | -7 | 32 | 0 | 0 | 4
CCOC(=O)c1c(C)[nH]c(N=Nc2cccc(C)c2)c1C | -3 | 12* | 6 | 73* | 4 | -6 | 3
Cn1cccc1/C=N/N1CCN(Cc2ccccc2)CC1 | nt | nt | 4 | nt | nt | 2 | nt
O=C(CCOc1ccccc1)Nc1cccc(S(=O)(=O)Nc2ccccc2Cl)c1 | 2 | 18* | -8 | 24 | -2 | 19 | 2
CCOc1ccc(-c2nn(-c3ccccc3)cc2/C=C2\SC(=S)N(Cc3ccco3)C2=O)cc1 | -1 | 12* | 0 | -10 | -2 | -20 | 2
COc1ccc(C)cc1S(=O)(=O)N(CC(=O)NCc1ccc(Cl)cc1)Cc1ccccc1 | 4 | 12* | 16 | 49 | 0 | 34 | 2
COC(=O)c1ccc(C2C(Oc3ccc(OC)cc3)C(=O)N2CCc2ccc(OC)c(OC)c2)cc1 (configuration not stated) | 3 | 3 | 3 | 9 | 11 | -15 | nt
CN(c1ccc(C(=O)NCCSCc2ccccc2)cc1)S(=O)(=O)c1ccccc1 | 11 | 7 | -34 | 14 | 5 | -17 | nt
O=C(OCc1nnc(-c2ccccc2)o1)C12CC3CC(CC(Br)(C3)C1)C2 | nt | 21* | -21 | 70* | 3 | -6 | 2
COc1ccc2[nH]c(=O)c(C(=O)O)cc2c1 | nt | 1 | -6 | 8 | -3 | -17 | nt
